Data as given in ChEMBL document CHEMBL1122058, “Agents for the treatment of brain injury. 1. (Aryloxy)alkanoic acids” (J Med Chem, 1982).
Calls of active or inactive are those of the source. The calls are words filed in the database; no cut-off is given here.

Legend:
Pan troglodytes [1] = species: Pan troglodytes; experiment: Relative salidiuretic efficacy was scored in chimpanzee; moderate; type: functional, organism-based; details: Urine
Felis catus [2] = species: Felis catus; experiment: In vitro inhibition of tissue swelling of Cerebrocortical slices from cat with addition of Sodium Bicarbonate (NaHCO3) and at a compound concentration of 1 X 10E-5 M; type: functional
How it was run: (§1)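 Cat cerebral cortex slices (~150 mg, 0.5 mm) incubated aerobically 60 min at 37 °C in K+-rich (27 mM) Hepes-buffered saline-glucose with test compound as Na salt. HCO3- (NaHCO3 or TEAB) added from sidearm at 20 min to 10 mM final; HCO3- flasks gassed with 2.5% CO2/97.5% O2. Swelling by reweighing; Na+/K+ by flame photometry, Cl- by amperometric titration. Units: per g initial fresh weight; means ± SE, Student's t test.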

Felis catus [3] = species: Felis catus; experiment: In vitro inhibition of tissue swelling of Cerebrocortical slices from cat with addition of Triethylammonium Bicarbonate (TEAB) and at a compound concentration of 1 X 10E-5 M.; type: functional; how it was run: as §1
[4] = Evaluated for Potassium ion content of Cerebrocortical slices in cat with addition of Sodium Bicarbonate (NaHCO3) and at a compound concentration of 1 X 10E-5 M; type: functional, Felis catus; how it was run: as §1
Felis catus [5] = species: Felis catus; experiment: Evaluated for chloride ion content of Cerebrocortical slices in cat with addition of Sodium Bicarbonate (NaHCO3) and at a compound concentration of 1 X 10E-5 M; type: functional; how it was run: as §1
Canis familiaris [6] = species: Canis familiaris; experiment: Relative salidiuretic efficacy was scored in dog; weak; type: functional, organism-based; details: Canis lupus familiaris; Urine
Felis catus [7] = species: Felis catus; experiment: In vitro inhibition of HCO3- stimulated swelling in cat cerebrocortical tissue slice; No inhibition occurred; type: functional; details: read-out: I 50; how it was run: as §1
Rattus norvegicus [8] = species: Rattus norvegicus; experiment: Relative salidiuretic efficacy was scored in Rat; moderate; type: functional, organism-based; details: Urine
[9] = Distribution coefficient (D %) between octanol and buffer of pH 7.4; type: physicochemical; details: octanol/water
[10] = Compound at a concentration of 1 X 10E-5 M along with addition of Sodium Bicarbonate (NaHCO3) was tested for percent bicarbonate stimulated swelling of Cerebrocortical slices in cat (in vitro); type: functional, Felis catus; how it was run: as §1
[11] = Dissociation constant (pKa) (determined in 30% EtOH); type: physicochemical
[12] = Evaluated for Potassium ion content of Cerebrocortical slices in cat with addition of Triethylammonium Bicarbonate (TEAB) and at a compound concentration of 1 X 10E-5 M.; type: functional, Felis catus; how it was run: as §1
Felis catus [13] = species: Felis catus; experiment: Evaluated for chloride ion content of Cerebrocortical slices in cat with addition of Triethylammonium Bicarbonate (TEAB) at a compound concentration of 1 X 10E-5 M.; type: functional; how it was run: as §1
Felis catus [14] = species: Felis catus; experiment: Evaluated for Sodium ion content of Cerebrocortical slices in cat with addition of Sodium Bicarbonate (NaHCO3) at a compound concentration of 1 X 10E-5 M..; type: functional; how it was run: as §1
[15] = Evaluated for Sodium ion content of Cerebrocortical slices in cat with addition of Triethylammonium Bicarbonate (TEAB) at a compound concentration of 1 X 10E-5 M.; type: functional, Felis catus; how it was run: as §1
Rattus norvegicus [16] = species: Rattus norvegicus; experiment: Relative salidiuretic efficacy was scored in Rat; marked; type: functional, organism-based; details: Urine
[17] = Evaluated for chloride ion content of Cerebrocortical slices in cat with addition of Sodium Bicarbonate (NaHCO3) at a compound concentration of 1 X 10E-5 M..; type: functional, Felis catus; how it was run: as §1
[18] = In vitro inhibition of tissue swelling of Cerebrocortical slices from cat with addition of Triethylammonium Bicarbonate (TEAB) at a compound concentration of 1 X 10E-5 M.; type: functional, Felis catus; how it was run: as §1
Pan troglodytes [19] = species: Pan troglodytes; experiment: Relative salidiuretic efficacy was scored in chimpanzee; marked; type: functional, organism-based; details: Urine
Felis catus [20] = species: Felis catus; experiment: Evaluated for Potassium ion content of Cerebrocortical slices in cat with addition of Sodium Bicarbonate (NaHCO3) at a compound concentration of 1 X 10E-7 M..; type: functional; how it was run: as §1
Felis catus [21] = species: Felis catus; experiment: In vitro inhibition of tissue swelling of Cerebrocortical slices from cat with addition of Sodium Bicarbonate (NaHCO3) at a compound concentration of 1 X 10E-5 M..; type: functional; how it was run: as §1
[22] = Evaluated for Potassium ion content of Cerebrocortical slices in cat with addition of Sodium Bicarbonate (NaHCO3) at a compound concentration of 1 X 10E-5 M; type: functional, Felis catus; how it was run: as §1
Canis familiaris [23] = species: Canis familiaris; experiment: Relative salidiuretic efficacy was scored in dog; moderate; type: functional, organism-based; details: Canis lupus familiaris; Urine
Felis catus [24] = species: Felis catus; experiment: In vitro inhibition of HCO3- stimulated swelling in cat cerebrocortical tissue slice; type: functional; details: read-out: I 50; how it was run: as §1
Felis catus [25] = species: Felis catus; experiment: Evaluated for Potassium ion content of Cerebrocortical slices in cat with addition of Triethylammonium Bicarbonate (TEAB) at a compound concentration of 1 X 10E-5 M.; type: functional; how it was run: as §1
Felis catus [26] = species: Felis catus; experiment: In vitro inhibition of tissue swelling of Cerebrocortical slices from cat with addition of Sodium Bicarbonate (NaHCO3) at a compound concentration of 1 X 10E-7 M; type: functional; how it was run: as §1
Pan troglodytes [27] = species: Pan troglodytes; experiment: Relative salidiuretic efficacy was scored in chimpanzee; Marginal; type: functional, organism-based; details: Urine
Felis catus [28] = experiment: Mortality of animals recorded as the number of animals dead out of the total animals (16) taken for the study at dose 5 mg/kg; type: functional
How it was run: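 Adult conditioned cats (2.5–4 kg) under iv methohexital (13.25 mg/kg, plus 2.75 mg/kg if needed) received machine-induced acceleration/deceleration head injury. Forty min later they were paralysed with gallamine and ventilated with 6% O2/94% N2 for 60 min (arterial pO2 23 ± 1 torr). Drug was given iv 20 min post-injury, before hypoxemia. Mortality was scored as dead/total, chi-square tested.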

Canis familiaris [29] = species: Canis familiaris; experiment: Relative salidiuretic efficacy was scored in dog; Marginal; type: functional, organism-based; details: Canis lupus familiaris; Urine
Rattus norvegicus [30] = species: Rattus norvegicus; experiment: Relative salidiuretic efficacy was scored in Rat; Marginal; type: functional, organism-based; details: Urine

In the case of `C[C@@]1(C2CCCC2)Cc2cc(OCC(=O)O)c(Cl)c(Cl)c2C1=O`, the Relative salidiuretic activity (Pan troglodytes [1]) is reported as “marked”, the Tissue swelling (Felis catus [2]) is reported as 266 µL/g and the Activity (Felis catus [3]) is reported as 279 µM/g. For the same compound, the Activity [4] was 96.4 µM/g, the Activity (Felis catus [5]) was 104.6 µM/g and the Relative salidiuretic activity (Canis familiaris [6]) was “marked”. The IC50 (Felis catus [7]) was over 10 µM, the Relative salidiuretic activity (Rattus norvegicus [8]) was “marked” and the Distribution [9] was 90%. The Activity [10] was 100, the pKa [11] was 3.9 and the Activity [12] was 93.6 µM/g.

For `C[C@]1(C2CCCC2)Cc2cc(OCC(=O)O)c(Cl)c(Cl)c2C1=O`, the Activity (Felis catus [13]) was 84.1 µM/g, the Activity (Felis catus [14]) was 101.8 µM/g and the Activity [15] was 100.9 µM/g. The Relative salidiuretic activity (Rattus norvegicus [16]) was “marked”, the Activity [17] was 89 µM/g and the Tissue swelling [18] was 156 µM/g. For the same compound, the Relative salidiuretic activity (Pan troglodytes [19]) was “marked”, the Activity (Felis catus [20]) was 98.4 µM/g and the Tissue swelling (Felis catus [21]) was 157 µL/g. For the same compound, the Activity [22] was 92.4 µM/g, the Relative salidiuretic activity (Canis familiaris [23]) was “marked” and the IC50 (Felis catus [24]) was 100 nM. For the same compound, the Distribution [9] was 90%, the Activity (Felis catus [25]) was 95.9 µM/g and the Tissue swelling (Felis catus [26]) was 232 µL/g. The pKa [11] was 3.9.

For `CC1(C2CCCC2)Cc2cc(OCCCC(=O)O)c(Cl)c(Cl)c2C1=O` (racemic), the Relative salidiuretic activity (Pan troglodytes [27]) was “inactive”, the Mortality (Felis catus [28]) was 4 and the Relative salidiuretic activity (Canis familiaris [29]) was “inactive”. For the same compound, the IC50 (Felis catus [24]) was 20 nM, the Distribution [9] was 99% and the Relative salidiuretic activity (Rattus norvegicus [30]) was “inactive”. It also gave a pKa [11] of 5.7.
